In ChEMBL document CHEMBL1142180, “First characterization of fluoroquinolone resistance in Streptococcus suis” (2007):
Converted amounts (≈) assume the structure as drawn.

Tests used:
Type in all cases: functional
Streptococcus suis [1] = experiment: Antibacterial activity against Streptococcus suis BB1009 isolate after 24 hrs
Procedure, shortened: (§1)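 Broth microdilution MIC assay against S. suis collection strain or Spanish/South American swine clinical isolates, incubated at 37°C for 24 h; MIC reported in μg/ml.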

Streptococcus suis [2] = experiment: Antibacterial activity against Streptococcus suis BB1010 isolate after 24 hrs; procedure, shortened: as §1
Streptococcus suis [3] = experiment: Antibacterial activity against Streptococcus suis BB1001 isolate after 24 hrs; procedure, shortened: as §1
Streptococcus suis [4] = experiment: Antibacterial activity against Streptococcus suis BB1013 isolate in presence of 10 ug/ml reserpine after 24 hrs
Procedure, shortened: (§2)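 Clinical swine S. suis isolates; MIC by microdilution, 37°C for 24 h, ciprofloxacin tested with reserpine added; MIC reported in μg/ml.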

Streptococcus suis [5] = experiment: Antibacterial activity against Streptococcus suis BB1009 isolate in presence of 10 ug/ml reserpine after 24 hrs; procedure, shortened: as §2
Streptococcus suis [6] = experiment: Antibacterial activity against Streptococcus suis BB1013 isolate after 24 hrs; procedure, shortened: as §1
Streptococcus suis [7] = experiment: Antibacterial activity against Streptococcus suis ATCC 43765 in presence of 10 ug/ml reserpine after 24 hrs; settings: ATCC 43765, 24 h; procedure, shortened: as §1
Streptococcus suis [8] = experiment: Antibacterial activity against Streptococcus suis BB1002 isolate in presence of 10 ug/ml reserpine after 24 hrs; procedure, shortened: as §1
Streptococcus suis [9] = experiment: Antibacterial activity against Streptococcus suis BB1006 isolate after 24 hrs; procedure, shortened: as §1
Streptococcus suis [10] = experiment: Antibacterial activity against Streptococcus suis BB1011 isolate in presence of 10 ug/ml reserpine after 24 hrs; procedure, shortened: as §2
Streptococcus suis [11] = experiment: Antibacterial activity against Streptococcus suis BB1015 isolate in presence of 10 ug/ml reserpine after 24 hrs; procedure, shortened: as §2
Streptococcus suis [12] = experiment: Antibacterial activity against Streptococcus suis BB1005 isolate after 24 hrs; procedure, shortened: as §1
Streptococcus suis [13] = experiment: Antibacterial activity against Streptococcus suis BB1014 isolate in presence of 10 ug/ml reserpine after 24 hrs; procedure, shortened: as §2
Streptococcus suis [14] = experiment: Antibacterial activity against Streptococcus suis BB1007 isolate in presence of 10 ug/ml reserpine after 24 hrs; procedure, shortened: as §1
Streptococcus suis [15] = experiment: Antibacterial activity against Streptococcus suis BB1017 isolate in presence of 10 ug/ml reserpine after 24 hrs; procedure, shortened: as §2
Streptococcus suis [16] = experiment: Antibacterial activity against Streptococcus suis BB1003 isolate in presence of 10 ug/ml reserpine after 24 hrs; procedure, shortened: as §1
Streptococcus suis [17] = experiment: Antibacterial activity against Streptococcus suis BB1006 isolate in presence of 10 ug/ml reserpine after 24 hrs; procedure, shortened: as §1
Streptococcus suis [18] = experiment: Antibacterial activity against Streptococcus suis BB1016 isolate in presence of 10 ug/ml reserpine after 24 hrs; procedure, shortened: as §2
Streptococcus suis [19] = experiment: Antibacterial activity against Streptococcus suis ATCC 43765 after 24 hrs; settings: ATCC 43765, 24 h; procedure, shortened: as §1
Streptococcus suis [20] = experiment: Antibacterial activity against Streptococcus suis BB1012 isolate in presence of 10 ug/ml reserpine after 24 hrs; procedure, shortened: as §2
Streptococcus suis [21] = experiment: Antibacterial activity against Streptococcus suis BB1011 isolate after 24 hrs
Streptococcus suis [22] = experiment: Antibacterial activity against Streptococcus suis BB1002 isolate after 24 hrs; procedure, shortened: as §1
Streptococcus suis [23] = experiment: Antibacterial activity against Streptococcus suis BB1004 isolate after 24 hrs; procedure, shortened: as §1
Streptococcus suis [24] = experiment: Antibacterial activity against Streptococcus suis BB1016 isolate after 24 hrs; procedure, shortened: as §1
Streptococcus suis [25] = experiment: Antibacterial activity against Streptococcus suis BB1015 isolate after 24 hrs; procedure, shortened: as §1
Streptococcus suis [26] = experiment: Antibacterial activity against Streptococcus suis BB1005 isolate in presence of 10 ug/ml reserpine after 24 hrs; procedure, shortened: as §1
Streptococcus suis [27] = experiment: Antibacterial activity against Streptococcus suis BB1001 isolate in presence of 10 ug/ml reserpine after 24 hrs; procedure, shortened: as §1
Streptococcus suis [28] = experiment: Antibacterial activity against Streptococcus suis BB1008 isolate in presence of 10 ug/ml reserpine after 24 hrs; procedure, shortened: as §1
Streptococcus suis [29] = experiment: Antibacterial activity against Streptococcus suis BB1010 isolate in presence of 10 ug/ml reserpine after 24 hrs; procedure, shortened: as §2
Streptococcus suis [30] = experiment: Antibacterial activity against Streptococcus suis BB1017 isolate after 24 hrs; procedure, shortened: as §1
Streptococcus suis [31] = experiment: Antibacterial activity against Streptococcus suis BB1004 isolate in presence of 10 ug/ml reserpine after 24 hrs; procedure, shortened: as §1
Streptococcus suis [32] = experiment: Antibacterial activity against Streptococcus suis BB1012 isolate after 24 hrs; procedure, shortened: as §1
Streptococcus suis [33] = experiment: Antibacterial activity against Streptococcus suis BB1014 isolate after 24 hrs; procedure, shortened: as §1
Streptococcus suis [34] = experiment: Antibacterial activity against Streptococcus suis BB1003 isolate after 24 hrs; procedure, shortened: as §1
Streptococcus suis [35] = experiment: Antibacterial activity against Streptococcus suis BB1008 isolate after 24 hrs; procedure, shortened: as §1
Streptococcus suis [36] = experiment: Antibacterial activity against Streptococcus suis BB1007 isolate after 24 hrs; procedure, shortened: as §1

In the case of `O=C(O)c1cn(C2CC2)c2cc(N3CCNCC3)c(F)cc2c1=O` [CIPROFLOXACIN], the MIC (Streptococcus suis [1]) is reported as 32 µg/mL (≈ 96.6 µM), the MIC (Streptococcus suis [2]) is reported as 32 µg/mL (≈ 96.6 µM) and the MIC (Streptococcus suis [3]) is reported as 0.5 µg/mL (≈ 1.51 µM). The MIC (Streptococcus suis [4]) was 16 µg/mL, the MIC (Streptococcus suis [5]) was 16 µg/mL and the MIC (Streptococcus suis [6]) was 64 µg/mL (≈ 193 µM). It also gave an MIC (Streptococcus suis [7]) of 0.5 µg/mL, an MIC (Streptococcus suis [8]) of 0.5 µg/mL and an MIC (Streptococcus suis [9]) of 2 µg/mL (≈ 6.04 µM). For the same compound, the MIC (Streptococcus suis [10]) was 16 µg/mL, the MIC (Streptococcus suis [11]) was 16 µg/mL and the MIC (Streptococcus suis [12]) was 0.5 µg/mL (≈ 1.51 µM). The MIC (Streptococcus suis [13]) was 16 µg/mL, the MIC (Streptococcus suis [14]) was 4 µg/mL and the MIC (Streptococcus suis [15]) was 16 µg/mL. The MIC (Streptococcus suis [16]) was 0.5 µg/mL, the MIC (Streptococcus suis [17]) was 1 µg/mL and the MIC (Streptococcus suis [18]) was 16 µg/mL. The MIC (Streptococcus suis [19]) was 0.5 µg/mL (≈ 1.51 µM), the MIC (Streptococcus suis [20]) was 16 µg/mL and the MIC (Streptococcus suis [21]) was 16 µg/mL (≈ 48.3 µM). For the same compound, the MIC (Streptococcus suis [22]) was 0.5 µg/mL (≈ 1.51 µM), the MIC (Streptococcus suis [23]) was 0.5 µg/mL (≈ 1.51 µM) and the MIC (Streptococcus suis [24]) was 32 µg/mL (≈ 96.6 µM). For the same compound, the MIC (Streptococcus suis [25]) was 32 µg/mL (≈ 96.6 µM), the MIC (Streptococcus suis [26]) was 0.5 µg/mL and the MIC (Streptococcus suis [27]) was 0.5 µg/mL. It also gave an MIC (Streptococcus suis [28]) of 32 µg/mL, an MIC (Streptococcus suis [29]) of 16 µg/mL and an MIC (Streptococcus suis [30]) of 64 µg/mL (≈ 193 µM). For the same compound, the MIC (Streptococcus suis [31]) was 0.5 µg/mL, the MIC (Streptococcus suis [32]) was 32 µg/mL (≈ 96.6 µM) and the MIC (Streptococcus suis [33]) was 64 µg/mL (≈ 193 µM). The MIC (Streptococcus suis [34]) was 0.5 µg/mL (≈ 1.51 µM) and the MIC (Streptococcus suis [35]) was 64 µg/mL (≈ 193 µM).

In the case of `CCN1CCN(c2cc3c(cc2F)c(=O)c(C(=O)O)cn3C2CC2)CC1` [ENROFLOXACIN], the MIC (Streptococcus suis [1]) is reported as 16 µg/mL (≈ 44.5 µM), the MIC (Streptococcus suis [2]) is reported as 32 µg/mL (≈ 89 µM) and the MIC (Streptococcus suis [3]) is reported as 0.5 µg/mL (≈ 1.39 µM). It also gave an MIC (Streptococcus suis [6]) of 8 µg/mL (≈ 22.3 µM), an MIC (Streptococcus suis [9]) of 1 µg/mL (≈ 2.78 µM) and an MIC (Streptococcus suis [12]) of 0.25 µg/mL (≈ 0.696 µM). It also gave an MIC (Streptococcus suis [36]) of 4 µg/mL (≈ 11.1 µM), an MIC (Streptococcus suis [19]) of 0.5 µg/mL (≈ 1.39 µM) and an MIC (Streptococcus suis [21]) of 16 µg/mL (≈ 44.5 µM). The MIC (Streptococcus suis [22]) was 0.5 µg/mL (≈ 1.39 µM), the MIC (Streptococcus suis [23]) was 0.5 µg/mL (≈ 1.39 µM) and the MIC (Streptococcus suis [24]) was 8 µg/mL (≈ 22.3 µM). It also gave an MIC (Streptococcus suis [25]) of 16 µg/mL (≈ 44.5 µM), an MIC (Streptococcus suis [30]) of 16 µg/mL (≈ 44.5 µM) and an MIC (Streptococcus suis [32]) of 8 µg/mL (≈ 22.3 µM). It also gave an MIC (Streptococcus suis [33]) of 16 µg/mL (≈ 44.5 µM), an MIC (Streptococcus suis [34]) of 0.5 µg/mL (≈ 1.39 µM) and an MIC (Streptococcus suis [35]) of 32 µg/mL (≈ 89 µM).

For `C[C@H]1COc2c(N3CCN(C)CC3)c(F)cc3c(=O)c(C(=O)O)cn1c23.C[C@H]1COc2c(N3CCN(C)CC3)c(F)cc3c(=O)c(C(=O)O)cn1c23.O` [LEVOFLOXACIN], the MIC (Streptococcus suis [1]) was 16 µg/mL, the MIC (Streptococcus suis [2]) was 32 µg/mL and the MIC (Streptococcus suis [3]) was 1 µg/mL. The MIC (Streptococcus suis [6]) was 16 µg/mL, the MIC (Streptococcus suis [9]) was 1 µg/mL and the MIC (Streptococcus suis [12]) was 0.5 µg/mL. The MIC (Streptococcus suis [36]) was 2 µg/mL, the MIC (Streptococcus suis [19]) was 1 µg/mL and the MIC (Streptococcus suis [21]) was 16 µg/mL. The MIC (Streptococcus suis [22]) was 1 µg/mL, the MIC (Streptococcus suis [23]) was 1 µg/mL and the MIC (Streptococcus suis [24]) was 32 µg/mL. It also gave an MIC (Streptococcus suis [25]) of 16 µg/mL, an MIC (Streptococcus suis [30]) of 64 µg/mL and an MIC (Streptococcus suis [32]) of 16 µg/mL. The MIC (Streptococcus suis [33]) was 32 µg/mL, the MIC (Streptococcus suis [34]) was 0.5 µg/mL and the MIC (Streptococcus suis [35]) was 16 µg/mL.

`CCn1cc(C(=O)O)c(=O)c2ccc(C)nc21` [NALIDIXIC ACID] showed an MIC (Streptococcus suis [1]) of over 64 µg/mL, an MIC (Streptococcus suis [2]) of over 64 µg/mL and an MIC (Streptococcus suis [3]) of over 64 µg/mL. The MIC (Streptococcus suis [6]) was over 64 µg/mL, the MIC (Streptococcus suis [9]) was over 64 µg/mL and the MIC (Streptococcus suis [12]) was over 64 µg/mL. It also gave an MIC (Streptococcus suis [36]) of over 64 µg/mL, an MIC (Streptococcus suis [19]) of over 64 µg/mL and an MIC (Streptococcus suis [21]) of over 64 µg/mL. The MIC (Streptococcus suis [22]) was over 64 µg/mL, the MIC (Streptococcus suis [23]) was over 64 µg/mL and the MIC (Streptococcus suis [24]) was over 64 µg/mL. The MIC (Streptococcus suis [25]) was over 64 µg/mL, the MIC (Streptococcus suis [30]) was over 64 µg/mL and the MIC (Streptococcus suis [32]) was over 64 µg/mL. For the same compound, the MIC (Streptococcus suis [33]) was over 64 µg/mL, the MIC (Streptococcus suis [34]) was over 64 µg/mL and the MIC (Streptococcus suis [35]) was over 64 µg/mL.

Work on `CCn1cc(C(=O)O)c(=O)c2cc(F)c(N3CCNCC3)cc21` [NORFLOXACIN] yielded an MIC (Streptococcus suis [1]) of 32 µg/mL (≈ 100 µM), an MIC (Streptococcus suis [2]) of over 64 µg/mL and an MIC (Streptococcus suis [3]) of 2 µg/mL (≈ 6.26 µM). It also gave an MIC (Streptococcus suis [6]) of over 64 µg/mL, an MIC (Streptococcus suis [9]) of 32 µg/mL (≈ 100 µM) and an MIC (Streptococcus suis [12]) of 4 µg/mL (≈ 12.5 µM). For the same compound, the MIC (Streptococcus suis [36]) was 16 µg/mL (≈ 50.1 µM), the MIC (Streptococcus suis [19]) was 4 µg/mL (≈ 12.5 µM) and the MIC (Streptococcus suis [21]) was 32 µg/mL (≈ 100 µM). For the same compound, the MIC (Streptococcus suis [22]) was 2 µg/mL (≈ 6.26 µM), the MIC (Streptococcus suis [23]) was 2 µg/mL (≈ 6.26 µM) and the MIC (Streptococcus suis [24]) was over 64 µg/mL. The MIC (Streptococcus suis [25]) was over 64 µg/mL, the MIC (Streptococcus suis [30]) was over 64 µg/mL and the MIC (Streptococcus suis [32]) was over 64 µg/mL. The MIC (Streptococcus suis [33]) was over 64 µg/mL, the MIC (Streptococcus suis [34]) was 4 µg/mL (≈ 12.5 µM) and the MIC (Streptococcus suis [35]) was over 64 µg/mL.
